Data from ChEMBL document CHEMBL1124548 (1989).

Assays:
[1] = system: MT4; experiment: Cytotoxic dose in MT-4 cells; assay type: functional; conditions: Homo sapiens, read-out: CD50 (the source's name)
[2] = biological target: Human immunodeficiency virus type 1 reverse transcriptase (Human immunodeficiency virus 1) (UniProt Q72547); experiment: Inhibitory activity against HIV-1 replication in MT-4 cells; assay type: functional, cell-based; conditions: MT4
In short: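 HTLV-IIIB strain of HIV in MT-4 cells, run in parallel with cytotoxicity on uninfected MT-4 cells. The read-out is protection of infected cells from virus-induced cytopathic effect. ED50 is the dose giving 50% protection.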

[3] = biological target: Human immunodeficiency virus type 1 reverse transcriptase (Human immunodeficiency virus 1) (UniProt Q72547); experiment: Selectivity index is the […] values against inhibition of HIV-1 in MT-4 cells; assay type: functional, cell-based; conditions: MT4
In short: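 Selectivity index is CD50 (50% viability reduction of uninfected MT-4 cells) divided by ED50 (50% protection of HIV-infected MT-4 cells against cytopathic effect). Both come from parallel assays.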

Structure (SMILES) | CC50 [1] | ED50 [2] | SI [3]
COc1ccn([C@H]2C[C@H](F)[C@@H](CO)O2)c(=O)n1 | 348 µM | 46 µM | 7.6
Nc1ncnc2c1ncn2[C@H]1C[C@H](F)[C@@H](CO)O1 | 557 µM | 50 µM | 11.1
Cc1cn([C@@H]2O[C@H](CO)C[C@H]2F)c(=O)nc1N | > 500 µM | > 500 µM | –
Cc1cn([C@H]2C[C@H](N=[N+]=[N-])[C@@H](CO)O2)c(=O)[nH]c1=O [ZIDOVUDINE] | 4.8 µM | 0.003 µM | 1600
Cc1cn([C@H]2C=C(F)[C@@H](CO)O2)c(=O)[nH]c1=O | 240 µM | 11 µM | 22
O=c1[nH]c(=O)n([C@H]2C[C@H](F)[C@@H](CO)O2)cc1Cl [RALURIDINE] | 535 µM | 0.38 µM | 1410
O=c1[nH]c(=O)n([C@H]2C[C@H](F)[C@@H](CO)O2)cc1I | 2.17 µM | 0.16 µM | 13.6
Cc1cn([C@@H]2O[C@H](CO)C[C@H]2F)c(=O)[nH]c1=O | > 500 µM | 53 µM | > 9.4
[N-]=[N+]=N[C@H]1C[C@H](n2cnc3c(N)ncnc32)O[C@@H]1CO | – | 5 µM | –
Cc1cn([C@H]2C[C@H](F)[C@@H](CO)O2)c(=O)[nH]c1=O [ALOVUDINE] | 0.197 µM | 0.001 µM | 197
[N-]=[N+]=N[C@H]1C[C@H](n2c(Br)nc3c(N)ncnc32)O[C@@H]1CO | 409 µM | > 500 µM | < 1
[N-]=[N+]=N[C@H]1C[C@H](n2cnc3c(O)ncnc32)O[C@@H]1CO | 15 µM | > 8 µM | < 2
Cc1cn([C@@H]2O[C@H](CO)C[C@@H]2F)c(=O)[nH]c1=O | > 500 µM | > 500 µM | –
Cc1cn([C@H]2C[C@H](F)[C@@H](CO)O2)c(=O)nc1N | 7.7 µM | 1.7 µM | 4.5
Nc1ccn([C@@H]2O[C@H](CO)C[C@@H]2F)c(=O)n1 | 117 µM | 9.8 µM | 12
O=c1[nH]c(=O)n([C@H]2C[C@H](F)[C@@H](CO)O2)cc1F | 40 µM | > 20 µM | < 2
O=c1[nH]c(=O)n([C@H]2C[C@H](F)[C@@H](CO)O2)cc1Br | 24 µM | 0.41 µM | 59
Nc1ncnc2c1nc(Br)n2[C@H]1CC[C@@H](CO)O1 | 500 µM | 484 µM | 1
O=c1ccn([C@H]2C[C@H](F)[C@@H](CO)O2)c(=O)[nH]1 | 16 µM | 0.04 µM | 400
Nc1ncnc2c1ncn2[C@H]1CC[C@@H](CO)O1 | 890 µM | 6.4 µM | 139
OC[C@H]1O[C@@H](n2cnc3c(O)ncnc32)C[C@@H]1F | 500 µM | 484 µM | 1
